The values that follow come from ChEMBL document CHEMBL4706740, “Structure-Activity Study of Nitazoxanide Derivatives as Novel STAT3 Pathway Inhibitors” (ACS Med Chem Lett, 2021).

A short description of series [1]: Elimination Half life in Sprague-Dawley rat at 25 mg/kg, IG. The format is ADME, organism-based. The following applies: in vivo, po, read-out: beta t1/2 (converted). Summed up: (§1)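 Rats, n = 3 per group, received a single dose either intragastrically (25 mg/kg) or intravenously (5 mg/kg). Plasma concentration–time curves were used to derive t1/2α, t1/2β, Vd/F, CL/F, AUC0–∞, Tmax and Cmax. Absolute oral bioavailability was calculated from the ig and iv data.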

Series [2] in a line: Apparent volume of distribution in Sprague-Dawley rat at 25 mg/kg, IG. Format: ADME, organism-based. The conditions noted are these: in vivo, po.
Series [3] is described as follows: Cmax in Sprague-Dawley rat at 5 mg/kg, iv. Format: ADME, organism-based. Further details: route intravenous, dose 5 mg/kg. The conditions noted are these: in vivo. A digest of the protocol: as §1
Series [4] can be described thus: Tmax in Sprague-Dawley rat at 25 mg/kg, IG. Format: ADME, organism-based. The following applies: in vivo, po.
The nature of series [5]: Absolute bioavailability in Sprague-Dawley rat at 25 mg/kg, IG. The format is ADME, organism-based. The following applies: in vivo, po. A digest of the protocol:
as §1

Series [6] in a line: AUC (0 to infinity) in Sprague-Dawley rat at 25 mg/kg, IG. The format is ADME, organism-based. More on the design: route […], time infinity, dose 25 mg/kg. The conditions noted are these: in vivo, po. A digest of the protocol: as §1
Series [7] in a line: Cmax in Sprague-Dawley rat at 25 mg/kg, IG. The format is ADME, organism-based. Further details: route […], dose 25 mg/kg. The following applies: in vivo, po. Summed up: as §1
Series [8] can be described thus: AUC (0 to infinity) in Sprague-Dawley rat at 5 mg/kg, iv. The format is ADME, organism-based. More on the design: route intravenous, time infinity, dose 5 mg/kg. The conditions noted are these: in vivo. Summed up:
as §1

A short description of series [9]: Half life in Sprague-Dawley rat at 25 mg/kg, IG. Format: ADME, organism-based. The conditions noted are these: in vivo, po. A digest of the protocol: as §1
Series [10] can be described thus: Apparent oral clearance in Sprague-Dawley rat at 25 mg/kg, IG. The format is ADME, organism-based. The conditions noted are these: in vivo, read-out: CL/F (converted). Summed up:
as §1

A short description of series [11]: Half life in Sprague-Dawley rat at 5 mg/kg, iv. The format is ADME, organism-based. The following applies: in vivo. A digest of the protocol:
as §1

Series [12] is described as follows: Apparent volume of distribution in Sprague-Dawley rat at 5 mg/kg, iv. The format is ADME, organism-based. The following applies: in vivo. Summed up: as §1
Series [13] can be described thus: Elimination Half life in Sprague-Dawley rat at 5 mg/kg, iv. The format is ADME, organism-based. The following applies: in vivo, read-out: beta t1/2 (converted). Summed up: as §1
A further series relates to HeLa. Nature of the series: Cytotoxicity against human HeLa cells assessed as inhibition of cell viability measured after 48 hrs by MTT assay. The format is functional, cell-based. A digest of the protocol: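 Growth was read by MTT assay and IC50 taken from dose–response curves. Values are averages of three independent experiments.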
For orientation: Formazan colour is commonly taken as a measure of viable cells.

A short description of series [14]: Cytotoxicity against human HeLa cells assessed as inhibition of cell viability at 10 uM measured after 48 hrs by MTT assay. Format: cell-based. The following applies: read-out: INH.
Series [15] in a line: Cytotoxicity against human HEK 293T cells assessed as cell growth inhibition at 10 uM measured after 48 hrs by MTT assay. The format is cell-based.
Series [16] is described as follows: Cytotoxicity against human HEK 293T cells assessed as cell growth inhibition at 50 uM measured after 48 hrs by MTT assay. Format: cell-based.
In series [17] the target is Signal transducer and activator of transcription 3 (Homo sapiens) (UniProt P40763). In words: Inhibition of IL-6 induced STAT3 transcriptional activity in human HEK-Blue IL-6 cells assessed as secreted embryonic alkaline phosphatase reporter gene expression at 10 uM by microplate reader. The format is cell-based. A digest of the protocol:
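Single-concentration screen in HEK-Blue IL-6 cells: % inhibition of the SEAP reporter read-out of STAT3 pathway activity, with viability checked by MTT in parallel. Values are averages of three independent experiments.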

Each structure is given as a SMILES string.

Sequence of Signal transducer and activator of transcription 3 (Homo sapiens) (P40763 whole entry): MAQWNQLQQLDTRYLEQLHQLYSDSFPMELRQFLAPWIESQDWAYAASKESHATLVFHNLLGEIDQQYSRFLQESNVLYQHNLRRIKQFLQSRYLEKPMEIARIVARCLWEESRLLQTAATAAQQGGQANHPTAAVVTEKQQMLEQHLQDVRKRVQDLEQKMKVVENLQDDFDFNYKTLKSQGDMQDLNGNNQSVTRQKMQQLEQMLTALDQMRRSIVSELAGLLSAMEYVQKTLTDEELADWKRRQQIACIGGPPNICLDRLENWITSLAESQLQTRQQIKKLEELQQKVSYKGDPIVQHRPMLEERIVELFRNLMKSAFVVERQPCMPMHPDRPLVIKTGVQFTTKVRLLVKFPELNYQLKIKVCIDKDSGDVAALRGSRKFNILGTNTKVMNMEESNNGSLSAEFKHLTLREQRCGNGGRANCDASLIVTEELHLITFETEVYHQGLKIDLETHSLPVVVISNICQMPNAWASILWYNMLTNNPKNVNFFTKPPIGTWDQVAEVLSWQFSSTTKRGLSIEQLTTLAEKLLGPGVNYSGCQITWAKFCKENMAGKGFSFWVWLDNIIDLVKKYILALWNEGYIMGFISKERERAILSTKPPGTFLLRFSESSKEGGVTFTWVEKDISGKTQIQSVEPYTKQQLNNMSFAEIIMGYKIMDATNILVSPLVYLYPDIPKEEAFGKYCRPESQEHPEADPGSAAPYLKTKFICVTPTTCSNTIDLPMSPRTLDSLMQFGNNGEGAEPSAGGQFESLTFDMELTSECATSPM

With `O=C(Nc1ncc([N+](=O)[O-])s1)c1ccc(C(F)(F)F)cc1`, the half-life in [1] is 11.1 h; in [9], 1.9 h; in series [11], 3.6 min; in series [13] it was 2.3 h. The Vd/F in series [2] and in series [12] was 0.5 L/kg in each case. For the same molecule, the Cmax (commonly the highest concentration seen after dosing) was determined as 28100 ng/mL in series [3] and 20700 ng/mL in series [7]. The Tmax (commonly the time from dosing to the highest level) in series [4] stood at 4 h. The bioavailability (as a rule, dose-corrected exposure relative to a reference, in per cent) in series [5] came out at 87.4%. Also, the results for the area under the curve AUC(0-inf) in series [6] and in series [8] were 391 µg·h/mL and 89.4 µg·h/mL, respectively. Moreover, in series [10], the CL/F is 0.833 mL/min/kg. In the case of `O=C(Nc1ncc([N+](=O)[O-])s1)c1ccccc1O` [TIZOXANIDE], the IC50 (as a rule, the point on the concentration scale where inhibition reaches its midpoint) with HeLa worked out at 29.8 µM. In series [14], the cytotoxicity at 48 h, 10 µM worked out at 12.7%. Further, in [15], the inhibition (commonly the drop in the measured response relative to a control, in per cent) at 48 h, 10 µM is -5.7%. Also, the inhibition at 48 h, 50 µM in [16] was 21.6%.

For `O=C(Nc1ncc([N+](=O)[O-])s1)c1ccc(S(=O)(=O)Nc2ccccc2)cc1`, the inhibition in [17] was found to be 9%. In the case of `O=C(Nc1ncc([N+](=O)[O-])s1)c1ccc(N2CCOCC2)cc1`, in [17], the inhibition is 9%. Also, the cytotoxicity at 48 h, 10 µM in series [14] was 50.6%. Turning to `CC(C)(C)c1ccc(C(=O)Nc2ncc([N+](=O)[O-])s2)cc1`, in series [17], the inhibition was found to be 43.7%. For `O=C(Nc1ncc([N+](=O)[O-])s1)c1ccc(O)c(O)c1`, the inhibition in series [17] turned out to be 26.7%. Turning to `O=C(Nc1ncc([N+](=O)[O-])s1)c1cccc(O)c1`, in series [17], the inhibition was determined as 28.5%. On to `COc1ccc(C(=O)Nc2ncc([N+](=O)[O-])s2)cc1`, for which the inhibition in [17] was found to be 14.9%. `CN1CCN(c2ccc(C(=O)Nc3ncc([N+](=O)[O-])s3)cc2)CC1`: in series [17], the inhibition is -3.3%.

Regarding `O=C(Nc1ncc([N+](=O)[O-])s1)c1ccccc1`, in [17], the inhibition worked out at 35.5%. As to `NS(=O)(=O)c1ccc(C(=O)Nc2ncc([N+](=O)[O-])s2)cc1`, the inhibition in [17] was -9.7%. Take `O=C(Nc1ncc([N+](=O)[O-])s1)c1ccccc1Cl`: in [17], the inhibition turned out to be 23%.

Regarding `O=C(Nc1ncc([N+](=O)[O-])s1)c1ccccc1F`, the inhibition in [17] was 22.1%.

For `O=C(Nc1ncc([N+](=O)[O-])s1)c1ccc(O)cc1`, the inhibition in series [17] was determined as 20.9%.

Regarding `O=C(Nc1ncc([N+](=O)[O-])s1)c1ccc(O)cc1O`, the inhibition in series [17] turned out to be 15.5%. `C#CCN(C(=O)c1ccc(C(F)(F)F)cc1)c1ncc([N+](=O)[O-])s1`: in [17], the inhibition was 9.1%. As to `O=C(Nc1ncc([N+](=O)[O-])s1)c1ccccc1Br`, the inhibition in series [17] came out at 25.1%. Also, the cytotoxicity at 48 h, 10 µM in series [14] was -10.1%.

With `CS(=O)(=O)c1ccc(C(=O)Nc2ncc([N+](=O)[O-])s2)cc1`, the inhibition in [17] worked out at 5.3%.

Take `C[C@H](NC(=O)/C(C#N)=C/c1cccc(Br)n1)c1ccccc1` [WP 1066]: the 50% inhibitory concentration (IC50) with HeLa came to 4.2 µM. Further, in series [15], the inhibition at 48 h, 10 µM came out at 79.9%. In addition, the inhibition at 48 h, 50 µM in series [16] was determined as 97.2%. Turning to `Cc1ccccc1C(=O)Nc1ncc([N+](=O)[O-])s1`, the inhibition in series [17] stood at 36.4%.

For the molecule `O=C(Nc1ncc([N+](=O)[O-])s1)c1ccccc1[N+](=O)[O-]`, the inhibition in series [17] worked out at 19%.
